The source made the active and inactive calls. No cut-off for these calls is given here.
How the values were obtained:
[1] = Inhibition of hedgehog signaling pathway-mediated GLI1 mRNA expression in mouse C3H10T1/2 cells assessed as residual activity at 5 uM after 24 hrs by RT-PCR analysis relative to 20alpha-hydroxycholesterol/22(S)-hydroxycholesterol; format: cell-based; conditions: C3H 10T1/2
How it was run: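 C3H10T1/2 cells co-treated with analogue and the oxysterol Hh activators 20α-hydroxycholesterol plus 22(S)-hydroxycholesterol (5 μM each) for 24 h. Gli1 mRNA measured by qPCR as % of OHC-only control (100%). Analogue at 5 μM, or at 0.5 μM where stated.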

[2] = Inhibition of hedgehog signaling pathway-mediated PTCH mRNA expression in mouse C3H10T1/2 cells after 24 hrs by RT-PCR analysis; format: cell-based; conditions: C3H 10T1/2, 24 h
How it was run: (§1)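 OHC-stimulated C3H10T1/2 cells (20α- and 22(S)-hydroxycholesterol, 5 μM each) given analogue at a range of concentrations. Gli1 and Ptch mRNA quantified by qPCR. IC50 given as mean ± SEM of at least two experiments run in triplicate.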

[3] = Inhibition of hedgehog signaling pathway-mediated GLI1 mRNA expression in mouse C3H10T1/2 cells after 24 hrs by RT-PCR analysis; format: cell-based; how it was run: as §1
[4] = target: T1, Vitamin D3 receptor (Mus musculus) (UniProt P48281); experiment: Activation of VDR in mouse C3H10T1/2 cells assessed as upregulation of CYP24A1 mRNA expression at 5 uM after 24 hrs by RT-PCR analysis relative to DMSO-treated control; format: cell-based; conditions: C3H 10T1/2
T1 sequence (whole entry): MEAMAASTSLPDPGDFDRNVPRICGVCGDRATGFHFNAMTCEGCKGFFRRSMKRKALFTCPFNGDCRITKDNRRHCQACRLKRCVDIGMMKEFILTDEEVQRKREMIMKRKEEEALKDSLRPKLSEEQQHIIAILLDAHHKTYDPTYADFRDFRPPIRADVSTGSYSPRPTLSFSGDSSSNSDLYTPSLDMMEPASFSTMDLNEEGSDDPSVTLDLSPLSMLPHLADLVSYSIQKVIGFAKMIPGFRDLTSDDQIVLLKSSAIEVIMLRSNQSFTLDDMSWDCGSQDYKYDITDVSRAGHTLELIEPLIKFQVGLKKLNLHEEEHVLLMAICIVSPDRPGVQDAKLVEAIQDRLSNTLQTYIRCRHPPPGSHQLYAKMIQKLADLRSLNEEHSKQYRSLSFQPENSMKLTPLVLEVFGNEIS
How it was run: (§2)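 Cyp24A1 mRNA read by qPCR after 24 h exposure at 5 μM. Up-regulation normalized to DMSO control, set to 1.0.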

[5] = Inhibition of hedgehog signaling pathway-mediated GLI1 mRNA expression in mouse ASZ001 cells after 24 hrs by RT-PCR analysis; format: cell-based; conditions: ASZ001, 24 h
How it was run: (§3)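 ASZ001 (murine BCC) or DAOY (human medulloblastoma) cells given analogue at a range of concentrations. Gli1 and Ptch mRNA quantified by qPCR. IC50 given as mean ± SEM of at least two experiments in triplicate.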

[6] = target: Protein smoothened (Homo sapiens) (UniProt Q99835); experiment: Displacement of BODIPY-cyclopamine from full length human SMO receptor overexpressed in HEK293T cell membranes up to 10 uM after 5 hrs by fluorescence polarization assay; conditions: HEK-293T
How it was run: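 Membranes from HEK293T cells transfected with full-length human Smo, collected 24 h post-transfection. Cells lysed in hypotonic buffer (50 mM Tris-HCl, 1 mM EDTA, pH 7.5, protease inhibitors) by syringe passage. Membranes pelleted at 20000g after a 500g spin. Membranes (10 μg/well) incubated with BODIPY-cyclopamine (5 nM) and compound at 30 °C for 5 h. Fluorescence polarization at ex 485/em 528. Triplicate.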

[7] = target: T1, Vitamin D3 receptor (Mus musculus); experiment: Activation of VDR in mouse ASZ001 cells assessed as upregulation of CYP24A1 mRNA expression at 5 uM after 24 hrs by RT-PCR analysis relative to DMSO-treated control; format: cell-based; how it was run: as §2
[8] = test system: C3H 10T1/2; experiment: Effect on CYP24A1 RNA level in VDR-knockdown mouse C3H10T1/2 cells at 5 uM after 24 hrs by qPCR analysis; format: functional, cell-based
[9] = test system: C3H 10T1/2; experiment: Effect on CYP24A1 RNA level in non-targeting siRNA treated mouse C3H10T1/2 cells at 5 uM after 24 hrs by qPCR analysis; format: functional, cell-based
How it was run: (§4)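 C3H10T1/2 cells transfected 24 h after seeding with mouse VDR-specific or nontargeting siRNA plus Lipofectamine 2000 in medium with 0.5% FBS for 6 h, then complete medium overnight. Treated 24 h post-transfection (5 μM; calcitriol 0.5 μM). RNA and cDNA prepared 24 h later (48 h post-transfection), then qPCR of VDR, Gli1 and Cyp24A1. Representative experiment in triplicate.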

[10] = Inhibition of hedgehog signaling pathway in non-targeting siRNA treated mouse C3H10T1/2 cells assessed as effect on VDR expression at 5 uM after 24 hrs by qPCR analysis; format: cell-based; conditions: C3H 10T1/2; how it was run: as §4
[11] = Inhibition of hedgehog signaling pathway-mediated GLI1 mRNA expression in mouse C3H10T1/2 cells after 24 hrs by RT-PCR analysis in presence of GDC-0449; format: cell-based; conditions: C3H 10T1/2
[12] = target: T2, Vitamin D3 receptor (Homo sapiens) (UniProt P11473); experiment: Activation of VDR in human DaOY cells assessed as upregulation of CYP24A1 mRNA expression at 5 uM after 24 hrs by RT-PCR analysis relative to DMSO-treated control; format: cell-based; how it was run: as §2
T2 sequence (whole entry): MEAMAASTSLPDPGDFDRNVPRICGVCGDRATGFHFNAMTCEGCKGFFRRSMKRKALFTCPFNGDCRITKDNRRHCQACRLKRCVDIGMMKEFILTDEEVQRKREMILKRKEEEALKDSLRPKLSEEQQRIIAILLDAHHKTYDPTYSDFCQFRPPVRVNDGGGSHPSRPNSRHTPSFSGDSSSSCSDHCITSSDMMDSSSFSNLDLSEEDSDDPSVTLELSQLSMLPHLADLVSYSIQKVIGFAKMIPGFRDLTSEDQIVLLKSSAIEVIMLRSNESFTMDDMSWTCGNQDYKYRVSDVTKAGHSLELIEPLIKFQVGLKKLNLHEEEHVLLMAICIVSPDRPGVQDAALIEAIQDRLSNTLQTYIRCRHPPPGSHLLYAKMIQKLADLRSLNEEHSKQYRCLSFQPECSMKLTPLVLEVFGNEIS

[13] = Activation of hedgehog signaling pathway in VDR-knockdown mouse C3H10T1/2 cells assessed as effect on VDR expression at 5 uM after 24 hrs by qPCR analysis; format: cell-based; conditions: C3H 10T1/2; how it was run: as §4
[14] = Inhibition of hedgehog signaling pathway in VDR-knockdown mouse C3H10T1/2 cells assessed as effect on VDR expression at 5 uM after 24 hrs by qPCR analysis; format: cell-based; conditions: C3H 10T1/2; how it was run: as §4
[15] = Activation of hedgehog signaling pathway in non-targeting siRNA treated mouse C3H10T1/2 cells assessed as effect on VDR expression at 5 uM after 24 hrs by qPCR analysis; format: cell-based; conditions: C3H 10T1/2; how it was run: as §4
[16] = Inhibition of hedgehog signaling pathway-mediated GLI1 mRNA expression in human DaOY cells after 24 hrs by RT-PCR analysis; format: cell-based; how it was run: as §3
[17] = Inhibition of hedgehog signaling pathway-mediated PTCH mRNA expression in human DaOY cells after 24 hrs by RT-PCR analysis; format: cell-based; how it was run: as §3
[18] = target: Protein smoothened (Homo sapiens) (UniProt Q99835); experiment: Displacement of BODIPY-cyclopamine from full length human SMO receptor overexpressed in HEK293T cells up to 10 uM after 4 hrs by flow cytometric analysis; format: cell-based; conditions: HEK-293T
How it was run: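 HEK293T cells transfected overnight with Myc-tagged full-length human Smo plasmid, split, then 2 days post-transfection incubated in DMEM/10% FBS with BODIPY-cyclopamine (5 nM) and test compound at 37 °C for 4 h. Cells trypsinized and resuspended in PBS. Bound BODIPY-cyclopamine read by flow cytometry. Transfection checked by anti-Myc staining. Representative experiment in triplicate.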

Protein smoothened (Homo sapiens), sequence (Q99835 whole entry): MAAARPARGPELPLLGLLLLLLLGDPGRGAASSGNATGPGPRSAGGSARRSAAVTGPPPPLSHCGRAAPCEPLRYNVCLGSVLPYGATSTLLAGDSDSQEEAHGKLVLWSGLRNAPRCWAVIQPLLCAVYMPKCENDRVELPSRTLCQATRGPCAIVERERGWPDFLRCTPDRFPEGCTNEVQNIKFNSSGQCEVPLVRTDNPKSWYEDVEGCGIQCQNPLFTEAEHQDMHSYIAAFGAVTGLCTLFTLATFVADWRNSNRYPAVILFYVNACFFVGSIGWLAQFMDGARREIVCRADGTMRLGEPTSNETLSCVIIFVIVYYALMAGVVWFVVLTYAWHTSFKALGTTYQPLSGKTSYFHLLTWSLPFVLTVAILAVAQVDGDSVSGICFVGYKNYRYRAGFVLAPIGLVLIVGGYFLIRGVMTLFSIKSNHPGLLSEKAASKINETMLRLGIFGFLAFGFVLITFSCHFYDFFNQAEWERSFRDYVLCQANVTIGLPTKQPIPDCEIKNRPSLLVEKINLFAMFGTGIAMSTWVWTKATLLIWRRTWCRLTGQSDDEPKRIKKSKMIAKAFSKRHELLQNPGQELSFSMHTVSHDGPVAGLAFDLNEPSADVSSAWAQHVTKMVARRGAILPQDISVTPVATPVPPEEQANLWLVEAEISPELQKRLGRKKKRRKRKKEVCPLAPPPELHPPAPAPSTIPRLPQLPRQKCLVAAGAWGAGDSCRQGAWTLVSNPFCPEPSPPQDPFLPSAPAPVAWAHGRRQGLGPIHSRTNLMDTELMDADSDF

IC50 [2]: 1.1 µM | IC50 ([3]; C3H 10T1/2, 24 h): 0.74 µM | fold change (FC) [4]: 22.2 | IC50 [5]: 5.2 µM | inhibition [6]: inactive | fold change (FC) [7]: 1.9 | fold change (FC) [12]: 1.9 | IC50 [16]: 3.7 µM | IC50 [17]: 3.6 µM | inhibition [18]: inactive
SMILES: CC(C)CCC[C@@H](C)[C@H]1CC[C@H]2[C@@H](OC(=O)c3cccc(O)c3)CCC[C@]12C
Activity [1]: 1.9% | inhibition ([3]; C3H 10T1/2): Dose-dependent effect | Activity [8]: inactive | Activity [9]: Active | inhibition [10]: inactive | inhibition [11]: Active | Activity [13]: inactive | inhibition [14]: inactive | Activity [15]: inactive
